Results as given in ChEMBL document CHEMBL4825764, “Flavonoid Monomers as Potent, Nontoxic, and Selective Modulators of the Breast Cancer Resistance Protein (ABCG2)” (J Med Chem, 2021).
Activity calls are given as the source filed them. No cut-off for these calls is given here.

system: L929; assay: Cytotoxicity against mouse L929 cells assessed as reduction in cell viability; format: cell-based; conditions: not given

| Compound | IC50 |
| --- | --- |
| COC(=O)c1cccc(COc2c(-c3ccc(OCCOCCn4cc(CN(C)Cc5ccccc5)nn4)cc3)oc3ccccc3c2=O)c1 | > 100 µM |
| COC(=O)c1cccc(COc2c(-c3ccc(OCCOCCOCCn4cc(CCN5C(=O)c6ccccc6C5=O)nn4)cc3)oc3ccccc3c2=O)c1 | > 100 µM |
| C#CCCCCOc1ccc(-c2oc3ccccc3c(=O)c2OCc2cccc(C(=O)OC)c2)cc1 | > 100 µM |
| COC(=O)c1cccc(COc2c(-c3ccc(OCCOCCOCCn4cc(CCCCOc5ccc(C=O)cc5)nn4)cc3)oc3ccccc3c2=O)c1 | 37.8 µM |

species: Homo sapiens; assay: Selectivity index, ratio of EC50 for inhibition of MRP1 (unknown origin) expressed in 2008/MRP1 cells assessed as reversal of doxorubicin resistance to EC50 for inhibition of BCRP (unknown origin) transfected in HEK293/R2 cells assessed as reversal of topotecan resistance; format: cell-based; conditions: not given
How it was run: (§1)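 Selectivity index is the EC50 against the other transporter's line divided by the EC50 in the BCRP line. All values come from 5-day MTS reversal assays. These use topotecan in HEK293/R2 (0–2000 nM) or MCF7-MX100 (0–100 μM), doxorubicin in 2008/MRP1, and paclitaxel in LCC6MDR, each with modulator at 0–1000 nM.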

| Compound | Ratio EC50 |
| --- | --- |
| COC(=O)c1cccc(COc2c(-c3ccc(OCCOCCn4cc(CN(C)Cc5ccccc5)nn4)cc3)oc3ccccc3c2=O)c1 | 67 |
| COC(=O)c1cccc(COc2c(-c3ccc(OCCOCCOCCn4cc(CCN5C(=O)c6ccccc6C5=O)nn4)cc3)oc3ccccc3c2=O)c1 | 6 |
| C#CCCCCOc1ccc(-c2oc3ccccc3c(=O)c2OCc2cccc(C(=O)OC)c2)cc1 | 23 |
| COC(=O)c1cccc(COc2c(-c3ccc(OCCOCCOCCn4cc(CCCCOc5ccc(C=O)cc5)nn4)cc3)oc3ccccc3c2=O)c1 | 46 |

species: Homo sapiens; assay: Selectivity index, ratio of EC50 for inhibition of P-gp (unknown origin) expressed in LCC6MDR cells assessed as reversal of paclitaxel resistance to EC50 for Inhibition of BCRP (unknown origin) expressed in MCF7/MX100 cells assessed as reversal of topotecan resistance; format: cell-based; conditions: not given; how it was run: as §1

| Compound | Ratio EC50 |
| --- | --- |
| COC(=O)c1cccc(COc2c(-c3ccc(OCCOCCn4cc(CN(C)Cc5ccccc5)nn4)cc3)oc3ccccc3c2=O)c1 | 286 |
| C#CCCCCOc1ccc(-c2oc3ccccc3c(=O)c2OCc2cccc(C(=O)OC)c2)cc1 | 24 |
| COC(=O)c1cccc(COc2c(-c3ccc(OCCOCCOCCn4cc(CCCCOc5ccc(C=O)cc5)nn4)cc3)oc3ccccc3c2=O)c1 | 26 |

system: HEK293; assay: Effect on BCRP protein expression in human HEK293/R2 cells at 1 to 3 uM after 24 hrs by flow cytometric analysis; format: functional, cell-based; conditions: dose 1-3 µM
How it was run: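 HEK293/R2 and HEK293/pcDNA3.1 cells were exposed to 0, 1 or 3 μM compound for 24 hr, with 0.1–0.3% DMSO as solvent control. Cells were trypsinized and stained with FITC anti-human BCRP for 45 min at 4 °C, with an IgG2b-FITC isotype control. Surface signal was read by flow cytometry on FL1 over 50,000 events.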

| Compound | Activity |
| --- | --- |
| COC(=O)c1cccc(COc2c(-c3ccc(OCCOCCn4cc(CN(C)Cc5ccccc5)nn4)cc3)oc3ccccc3c2=O)c1 | inactive |

species: Homo sapiens; assay: Selectivity index, ratio of EC50 for inhibition of P-gp (unknown origin) expressed in LCC6MDR cells assessed as reversal of mitoxantrone resistance to EC50 for inhibition of BCRP (unknown origin) expressed in HEK293/R2 cells assessed as reversal of mitoxantrone resistance; format: cell-based; conditions: not given
How it was run: (§2)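 Selectivity index is the EC50 in 2008/MRP1 or LCC6MDR divided by the EC50 in HEK293/R2. All three lines were measured by 5-day mitoxantrone co-incubation with modulator, with MTS/PMS read-out at 490 nm.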

| Compound | Ratio EC50 |
| --- | --- |
| COC(=O)c1cccc(COc2c(-c3ccc(OCCOCCn4cc(CN(C)Cc5ccccc5)nn4)cc3)oc3ccccc3c2=O)c1 | 38 |

biological target: T1, Broad substrate specificity ATP-binding cassette transporter ABCG2 (Homo sapiens, UniProt Q9UNQ0); assay: Inhibition of BCRP (unknown origin) expressed in human HEK293/R2 cells assessed as increase in intracellular mitoxantrone accumulation by measuring fold change at 2 uM after 2 hrs in presence of mitoxantrone by flow cytometry analysis relative to control; format: cell-based; conditions: hek293/r2, 2 h
T1 sequence (Q9UNQ0 whole entry): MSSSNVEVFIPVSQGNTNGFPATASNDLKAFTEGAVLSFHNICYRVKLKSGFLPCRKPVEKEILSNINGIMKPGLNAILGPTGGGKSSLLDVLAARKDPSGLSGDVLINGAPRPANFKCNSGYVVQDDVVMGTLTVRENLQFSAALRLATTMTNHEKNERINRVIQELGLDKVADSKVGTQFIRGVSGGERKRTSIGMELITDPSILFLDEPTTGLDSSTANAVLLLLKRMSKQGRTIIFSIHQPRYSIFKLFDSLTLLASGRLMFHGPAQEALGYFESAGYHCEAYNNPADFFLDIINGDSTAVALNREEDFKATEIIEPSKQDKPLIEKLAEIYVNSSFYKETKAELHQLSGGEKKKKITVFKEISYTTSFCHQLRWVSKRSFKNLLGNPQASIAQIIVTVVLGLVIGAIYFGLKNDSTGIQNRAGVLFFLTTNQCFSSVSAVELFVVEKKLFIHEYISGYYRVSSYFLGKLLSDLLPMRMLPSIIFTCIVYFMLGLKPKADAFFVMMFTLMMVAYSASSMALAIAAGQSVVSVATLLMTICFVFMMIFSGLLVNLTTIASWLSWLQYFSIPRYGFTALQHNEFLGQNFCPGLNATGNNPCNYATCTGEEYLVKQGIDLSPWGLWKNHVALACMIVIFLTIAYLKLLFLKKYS
How it was run: (§3)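 5 × 10^5 HEK293/pcDNA3.1 or HEK293/R2 cells in 1 mL were incubated 2 hr at 37 °C with 50 μM topotecan or 5 μM mitoxantrone plus 1 or 2 μM modulator, with DMSO as the vehicle control. Cells were washed in cold PBS and resuspended in FACS buffer. Flow cytometry read FL1 (topotecan) or FL4 (mitoxantrone) over 50,000 events, normalized to wild-type cells.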

| Compound | fold change (FC) |
| --- | --- |
| COC(=O)c1cccc(COc2c(-c3ccc(OCCOCCn4cc(CN(C)Cc5ccccc5)nn4)cc3)oc3ccccc3c2=O)c1 | 6.3 |

species: Homo sapiens; assay: Selectivity index, ratio of EC50 for inhibition of MRP1 (unknown origin) expressed in 2008/MRP1 cells assessed as reversal of mitoxantrone resistance to EC50 for inhibition of BCRP (unknown origin) expressed in HEK293/R2 cells assessed as reversal of mitoxantrone resistance; format: cell-based; conditions: not given; how it was run: as §2

| Compound | Ratio EC50 |
| --- | --- |
| COC(=O)c1cccc(COc2c(-c3ccc(OCCOCCn4cc(CN(C)Cc5ccccc5)nn4)cc3)oc3ccccc3c2=O)c1 | 40 |

biological target: T1, Broad substrate specificity ATP-binding cassette transporter ABCG2; assay: Inhibition of BCRP (unknown origin) expressed in human HEK293/R2 cells assessed as increase in intracellular mitoxantrone accumulation by measuring fold change at 1 uM after 2 hrs in presence of mitoxantrone by flow cytometry analysis relative to control; format: cell-based; conditions: hek293/r2, 2 h; how it was run: as §3

| Compound | fold change (FC) |
| --- | --- |
| COC(=O)c1cccc(COc2c(-c3ccc(OCCOCCn4cc(CN(C)Cc5ccccc5)nn4)cc3)oc3ccccc3c2=O)c1 | 6.2 |

biological target: T1, Broad substrate specificity ATP-binding cassette transporter ABCG2; assay: Inhibition of BCRP (unknown origin) expressed in wild type HEK293/pcDNA3.1 cells assessed as increase in intracellular topotecan accumulation at 1 to 2 uM after 2 hrs in presence of topotecan by flow cytometry analysis relative to control; format: cell-based; conditions: hek293, 2 h, dose 1-2 µM; how it was run: as §3

| Compound | inhibition (INH) |
| --- | --- |
| COC(=O)c1cccc(COc2c(-c3ccc(OCCOCCn4cc(CN(C)Cc5ccccc5)nn4)cc3)oc3ccccc3c2=O)c1 | Not Active |

biological target: T1, Broad substrate specificity ATP-binding cassette transporter ABCG2; assay: Inhibition of BCRP (unknown origin) expressed in human HEK293/R2 cells assessed as increase in intracellular topotecan accumulation by measuring fold change at 1 uM after 2 hrs in presence of topotecan by flow cytometry analysis relative to control; format: cell-based; conditions: hek293/r2, 2 h; how it was run: as §3

| Compound | fold change (FC) |
| --- | --- |
| COC(=O)c1cccc(COc2c(-c3ccc(OCCOCCn4cc(CN(C)Cc5ccccc5)nn4)cc3)oc3ccccc3c2=O)c1 | 7.2 |

biological target: T1, Broad substrate specificity ATP-binding cassette transporter ABCG2; assay: Inhibition of BCRP (unknown origin) expressed in wild type HEK293/pcDNA3.1 cells assessed as increase in intracellular mitoxantrone accumulation at 1 to 2 uM after 2 hrs in presence of mitoxantrone by flow cytometry analysis relative to control; format: cell-based; conditions: hek293, 2 h, dose 1-2 µM; how it was run: as §3

| Compound | inhibition (INH) |
| --- | --- |
| COC(=O)c1cccc(COc2c(-c3ccc(OCCOCCn4cc(CN(C)Cc5ccccc5)nn4)cc3)oc3ccccc3c2=O)c1 | Not Active |

species: Homo sapiens; assay: Selectivity index, ratio of EC50 for inhibition of P-gp (unknown origin) expressed in LCC6MDR cells assessed as reversal of paclitaxel resistance to EC50 for inhibition of BCRP (unknown origin) transfected in HEK293/R2 cells assessed as reversal of topotecan resistance; format: cell-based; conditions: not given; how it was run: as §1

| Compound | Ratio EC50 |
| --- | --- |
| COC(=O)c1cccc(COc2c(-c3ccc(OCCOCCn4cc(CN(C)Cc5ccccc5)nn4)cc3)oc3ccccc3c2=O)c1 | 67 |
| COC(=O)c1cccc(COc2c(-c3ccc(OCCOCCOCCn4cc(CCN5C(=O)c6ccccc6C5=O)nn4)cc3)oc3ccccc3c2=O)c1 | 6 |
| C#CCCCCOc1ccc(-c2oc3ccccc3c(=O)c2OCc2cccc(C(=O)OC)c2)cc1 | 19 |
| COC(=O)c1cccc(COc2c(-c3ccc(OCCOCCOCCn4cc(CCCCOc5ccc(C=O)cc5)nn4)cc3)oc3ccccc3c2=O)c1 | 53 |

biological target: T1, Broad substrate specificity ATP-binding cassette transporter ABCG2; assay: Inhibition of BCRP (unknown origin) expressed in human HEK293/R2 cells assessed as increase in intracellular topotecan accumulation by measuring fold change at 2 uM after 2 hrs in presence of topotecan by flow cytometry analysis relative to control; format: cell-based; conditions: hek293/r2, 2 h; how it was run: as §3

| Compound | fold change (FC) |
| --- | --- |
| COC(=O)c1cccc(COc2c(-c3ccc(OCCOCCn4cc(CN(C)Cc5ccccc5)nn4)cc3)oc3ccccc3c2=O)c1 | 7 |

system: 2008; assay: Selectivity index, ratio of EC50 for inhibition of MRP1 (unknown origin) expressed in 2008/MRP1 cells assessed as reversal of doxorubicin resistance to Inhibition of BCRP (unknown origin) expressed in MCF7/MX100 cells assessed as reversal of topotecan resistance; format: cell-based; conditions: Homo sapiens; how it was run: as §1

| Compound | Ratio EC50 |
| --- | --- |
| COC(=O)c1cccc(COc2c(-c3ccc(OCCOCCn4cc(CN(C)Cc5ccccc5)nn4)cc3)oc3ccccc3c2=O)c1 | 286 |
| C#CCCCCOc1ccc(-c2oc3ccccc3c(=O)c2OCc2cccc(C(=O)OC)c2)cc1 | 30 |
| COC(=O)c1cccc(COc2c(-c3ccc(OCCOCCOCCn4cc(CCCCOc5ccc(C=O)cc5)nn4)cc3)oc3ccccc3c2=O)c1 | 23 |
